Measured values pooled from the literature.
Lines come from different studies, so protocols differ.
Oprm1: Mu-type opioid receptor (Oprm1, Rattus norvegicus, UniProt P33535)

SMILES | target | test | conditions | quantity | result
OC[C@H]1CNCCN1C[C@@H]1CCCN1C[C@H](CC1CCCCC1)N1CCN(CCc2ccc(Cl)c(Cl)c2)[C@H](Cc2ccc(O)cc2)C1 | Oprm1 | ligand displacement, radioligand | 0.5 µM, 1 h, pH 7.5, cell membranes | remaining binding | 105%
Cn1cc(-c2cccc(N3CCc4c(sc5c4CC(C)(C)C5)C3=O)c2CO)cc(Nc2ccncn2)c1=O | Mast/stem cell growth factor receptor Kit (KIT, Homo sapiens, UniProt P10721, T670I) | enzyme activity, inhibitor | 1 µM | inhibition | 0%
Cc1nn(C)cc1-c1nc2c(N3CCN(Cc4ccc(Cl)cc4)CC3)c(Cl)cnc2[nH]1 | Mast/stem cell growth factor receptor Kit (KIT, Homo sapiens, UniProt P10721, D816H) | binding, competition with immobilised ligand | 1 µM | remaining binding | 71%
COc1ncccc1-c1cnn2ccc(N3CCN(C(=O)OC(C)C)CC3)nc12 | Casein kinase II subunit alpha (CSNK2A1, Homo sapiens, UniProt P68400) | binding, competition with immobilised ligand | 1 µM | remaining binding | 79%
Oc1ccc(C[C@@H]2CN([C@H](Cc3ccc4ccccc4c3)CN3CCC[C@H]3CN3CCNC[C@@H]3Cc3ccc4ccccc4c3)CCN2CCC23CC4CC(CC(C4)C2)C3)cc1 | Oprm1 | ligand displacement, radioligand | 0.5 µM, 1 h, pH 7.5, cell membranes | remaining binding | 112%
C#Cc1n[nH]c2c(-c3cn(C(C)c4ccccn4)c(=O)[nH]c3=O)cc(F)cc12 (stereo not shown) | Vascular endothelial growth factor receptor 1 (FLT1, Homo sapiens, UniProt P17948) | enzyme activity, inhibitor | 1 µM | inhibition | -3.1%
C[C@@H](O)[C@@H]1CN([C@H](Cc2ccc3ccccc3c2)CN2CCC[C@H]2CN2CCNC[C@@H]2Cc2ccc3ccccc3c2)CCN1CCC12CC3CC(CC(C3)C1)C2 | Oprm1 | ligand displacement, radioligand | 0.5 µM, 1 h, pH 7.5, cell membranes | remaining binding | 107%
Cn1cc(-c2cc(F)cc(N3CCn4c(cc5c4CCCC5)C3=O)c2CO)cc(Nc2ccc(N3CCN(C4COC4)CC3)cn2)c1=O | Phosphatidylinositol 4-kinase alpha (PI4KA, Homo sapiens, UniProt P42356) | enzyme activity, inhibitor | 0.1 µM | inhibition | 6%
Nc1ncc(-c2nc(N3CCOCC3)nc(N3CCOCC3)n2)c(C(F)F)n1 | Mast/stem cell growth factor receptor Kit (KIT, Homo sapiens, UniProt P10721, V559D) | binding, competition with immobilised ligand | 10 µM | remaining binding | 18%
CC(C)(C)c1nc(-c2cccc(NS(=O)(=O)c3c(F)cccc3F)c2F)c(-c2ccnc(N)n2)s1 | Tau-tubulin kinase 1 (TTBK1, Homo sapiens, UniProt Q5TCY1) | enzyme activity, inhibitor, radiometric | 1 µM | remaining activity | 89%
